Results published in ChEMBL document CHEMBL2401705, “Discovery of triazines as potent, selective and orally active PDE4 inhibitors” (Bioorg Med Chem Lett, 2013).
Values after ≈ are worked out from the molar mass of the structure shown.

Assays:
[1] = target: 3',5'-cyclic-AMP phosphodiesterase 4A (Homo sapiens, UniProt P27815); assay: Inhibition of human full length PDE4A4 expressed in baculovirus infected sf21 cells
[2] = target: High affinity 3',5'-cyclic-AMP phosphodiesterase 7A (Homo sapiens, UniProt Q13946); assay: Inhibition of human full length PDE7A1 expressed in baculovirus infected sf21 cells
[3] = Intrinsic clearance in rat liver microsomes; type: ADME, Microsome; conditions: read-out: CLH
[4] = Aqueous solubility of the compound at pH 7.4; conditions: buffer
[5] = species: Homo sapiens; assay: Selectivity ratio of IC50 for human full length PDE7A1 to IC50 for human full length PDE4A4
[6] = Inhibition of cytochrome P450 (unknown origin); type: ADME; conditions: human
[7] = target: Voltage-gated inwardly rectifying potassium channel KCNH2 (Homo sapiens, UniProt Q12809); assay: Inhibition of human ERG
How it was run: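 hERG was tested in a binding-format assay as percent inhibition at a single test concentration of 10 µM.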

[8] = target: serum albumin (Homo sapiens, UniProt P02768); assay: Binding affinity to human serum albumin; type: ADME; conditions: read-out: PB (converted)
[9] = test system: Mustela putorius furo; assay: Inhibition of LPS-induced neutrophilia in ferret COPD model BAL-fluid at 10 mg/kg, po; type: functional
[10] = test system: Mustela putorius furo; assay: Toxicity in po dosed ferret assessed as first emetic dose by measuring occurrence of vomiting episode after 6 hrs; type: organism-based; conditions: in vivo
How it was run: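 Ferrets were given oral doses and watched for 6 h after administration for a vomiting episode; the first emetic dose was reported in mg/kg.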

Sequence of High affinity 3',5'-cyclic-AMP phosphodiesterase 7A (Q13946 whole entry): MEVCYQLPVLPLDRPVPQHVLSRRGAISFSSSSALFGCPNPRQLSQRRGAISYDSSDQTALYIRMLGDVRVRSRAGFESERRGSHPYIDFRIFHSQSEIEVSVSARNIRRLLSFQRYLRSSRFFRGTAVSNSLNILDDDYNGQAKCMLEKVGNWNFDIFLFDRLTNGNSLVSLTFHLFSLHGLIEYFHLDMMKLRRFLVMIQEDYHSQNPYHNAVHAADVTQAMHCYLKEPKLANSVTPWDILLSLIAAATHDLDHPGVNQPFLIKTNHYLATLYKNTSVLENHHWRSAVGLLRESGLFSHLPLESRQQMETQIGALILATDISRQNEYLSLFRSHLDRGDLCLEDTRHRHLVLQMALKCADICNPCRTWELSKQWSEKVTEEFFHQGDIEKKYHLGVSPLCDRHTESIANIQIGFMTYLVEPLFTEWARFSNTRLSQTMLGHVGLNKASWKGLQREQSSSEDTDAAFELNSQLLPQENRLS
Sequence of 3',5'-cyclic-AMP phosphodiesterase 4A (P27815 whole entry): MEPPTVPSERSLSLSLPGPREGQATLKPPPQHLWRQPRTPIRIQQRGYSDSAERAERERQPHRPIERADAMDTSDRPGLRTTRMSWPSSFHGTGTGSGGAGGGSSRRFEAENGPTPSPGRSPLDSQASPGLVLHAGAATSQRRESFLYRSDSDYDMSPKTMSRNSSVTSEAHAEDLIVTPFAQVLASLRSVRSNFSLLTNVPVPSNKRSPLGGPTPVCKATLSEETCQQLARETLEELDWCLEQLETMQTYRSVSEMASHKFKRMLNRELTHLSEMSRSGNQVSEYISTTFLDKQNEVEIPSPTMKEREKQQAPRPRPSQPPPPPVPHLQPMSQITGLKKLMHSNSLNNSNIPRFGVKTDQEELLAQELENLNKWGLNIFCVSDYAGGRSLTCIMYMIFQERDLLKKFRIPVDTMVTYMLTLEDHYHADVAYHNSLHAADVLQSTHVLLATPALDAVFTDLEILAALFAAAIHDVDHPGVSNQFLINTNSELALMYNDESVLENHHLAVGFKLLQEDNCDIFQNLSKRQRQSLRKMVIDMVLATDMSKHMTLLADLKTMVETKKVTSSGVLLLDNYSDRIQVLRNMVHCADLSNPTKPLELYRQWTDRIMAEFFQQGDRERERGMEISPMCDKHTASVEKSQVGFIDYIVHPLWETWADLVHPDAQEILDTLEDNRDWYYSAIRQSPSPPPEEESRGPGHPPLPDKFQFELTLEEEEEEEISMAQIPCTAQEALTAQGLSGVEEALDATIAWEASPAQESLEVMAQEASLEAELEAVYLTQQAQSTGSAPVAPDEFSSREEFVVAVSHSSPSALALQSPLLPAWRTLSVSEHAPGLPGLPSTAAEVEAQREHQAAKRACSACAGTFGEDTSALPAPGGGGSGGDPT
Sequence of Voltage-gated inwardly rectifying potassium channel KCNH2 (Q12809 whole entry): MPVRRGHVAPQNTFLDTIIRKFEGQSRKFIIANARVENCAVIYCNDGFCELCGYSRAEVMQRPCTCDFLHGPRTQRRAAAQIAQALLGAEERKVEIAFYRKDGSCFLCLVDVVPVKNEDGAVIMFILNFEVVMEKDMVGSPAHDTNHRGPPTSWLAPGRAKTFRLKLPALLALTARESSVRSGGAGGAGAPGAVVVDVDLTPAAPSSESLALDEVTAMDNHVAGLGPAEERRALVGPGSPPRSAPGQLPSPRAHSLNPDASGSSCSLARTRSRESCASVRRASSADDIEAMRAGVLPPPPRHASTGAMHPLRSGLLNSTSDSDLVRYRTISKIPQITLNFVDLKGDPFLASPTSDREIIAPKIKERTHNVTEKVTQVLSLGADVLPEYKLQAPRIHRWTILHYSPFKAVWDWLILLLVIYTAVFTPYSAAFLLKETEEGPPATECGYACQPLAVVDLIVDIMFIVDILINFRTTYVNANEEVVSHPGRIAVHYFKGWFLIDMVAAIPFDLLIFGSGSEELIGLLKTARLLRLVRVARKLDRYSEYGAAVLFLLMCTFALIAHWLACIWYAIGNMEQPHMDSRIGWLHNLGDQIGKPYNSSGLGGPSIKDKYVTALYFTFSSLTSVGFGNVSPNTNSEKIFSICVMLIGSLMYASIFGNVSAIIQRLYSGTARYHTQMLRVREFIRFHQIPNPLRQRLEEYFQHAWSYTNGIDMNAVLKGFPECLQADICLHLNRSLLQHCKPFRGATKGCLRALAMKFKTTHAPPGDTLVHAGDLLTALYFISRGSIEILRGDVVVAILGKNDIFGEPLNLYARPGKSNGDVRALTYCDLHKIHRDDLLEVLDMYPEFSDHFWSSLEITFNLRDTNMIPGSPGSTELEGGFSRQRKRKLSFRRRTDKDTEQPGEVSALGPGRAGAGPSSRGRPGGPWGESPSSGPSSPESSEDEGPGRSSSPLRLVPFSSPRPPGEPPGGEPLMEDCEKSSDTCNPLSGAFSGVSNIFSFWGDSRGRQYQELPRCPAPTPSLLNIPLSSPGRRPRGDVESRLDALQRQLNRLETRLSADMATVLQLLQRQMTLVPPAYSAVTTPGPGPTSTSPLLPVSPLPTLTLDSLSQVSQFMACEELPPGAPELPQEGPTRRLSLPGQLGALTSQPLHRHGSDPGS
Sequence of serum albumin (P02768 whole entry): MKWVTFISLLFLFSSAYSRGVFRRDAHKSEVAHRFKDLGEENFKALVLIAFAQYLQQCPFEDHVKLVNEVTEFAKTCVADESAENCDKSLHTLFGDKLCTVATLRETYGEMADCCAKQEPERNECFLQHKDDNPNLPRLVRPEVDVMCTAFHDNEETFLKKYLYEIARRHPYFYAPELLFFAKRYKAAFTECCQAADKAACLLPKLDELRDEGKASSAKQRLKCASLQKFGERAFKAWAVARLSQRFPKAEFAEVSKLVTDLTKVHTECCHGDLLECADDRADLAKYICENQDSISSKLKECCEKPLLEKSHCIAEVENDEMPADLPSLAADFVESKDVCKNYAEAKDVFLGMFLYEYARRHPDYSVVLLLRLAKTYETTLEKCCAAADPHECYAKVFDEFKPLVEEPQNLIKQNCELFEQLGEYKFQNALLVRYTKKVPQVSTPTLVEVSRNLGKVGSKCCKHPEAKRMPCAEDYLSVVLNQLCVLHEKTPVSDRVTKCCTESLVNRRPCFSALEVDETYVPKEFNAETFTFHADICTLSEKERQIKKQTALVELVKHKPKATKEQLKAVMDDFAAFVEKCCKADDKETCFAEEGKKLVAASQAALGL

| IC50 [1] [nM] | Compound | IC50 [2] [nM] | CLint scaled [3] [mL/min/kg] | further results |
| --- | --- | --- | --- | --- |
| 563 | CN(c1nc(N)nc(Cl)n1)C1(C#N)CCCCC1 | – | – | – |
| 156 | CCC(C)(CC)Nc1nc(Cl)nc(NC)n1 | – | – | – |
| 160 | CNc1nc(Cl)nc(NC(C)(C)C#N)n1 | – | – | – |
| 1.4 | CNc1nc(NC2(C#N)CCCC2)nc(-n2cncn2)n1 | – | 43 | solubility [4]: 165 µg/mL (≈ 578 µM) |
| > 1000 | CNc1nc(N)nc(NC2(C#N)CCCCC2)n1 | – | – | – |
| 1040 | N#CC1(Nc2nc(N)nc(Cl)n2)CCCCC1 | – | – | – |
| 87 | CCC(C#N)(CC)Nc1nc(Cl)nc(NC)n1 | – | – | – |
| 0.15 | CNc1nc(NC2(C#N)CCCCC2C)nc(-n2cncn2)n1 (mixture of isomers) | – | 86 | solubility [4]: 25 µg/mL |
| 165 | CONc1nc(Cl)nc(NC2(C#N)CCCCC2)n1 | – | – | – |
| – | COc1ccc([C@]2(C#N)CC[C@@H](C(=O)O)CC2)cc1OC1CCCC1 [CILOMILAST] | – | – | solubility [4]: 17 µg/mL (≈ 49.5 µM); fraction unbound [8]: 0.09; inhibition in vivo at 10 mg/kg [9]: 35%; Activity [10]: 1 mg/kg |
| 0.89 | CNc1nc(NC(C#N)(C2CC2)C2CC2)nc(-n2cncn2)n1 | – | 3.7 | solubility [4]: 22 µg/mL (≈ 70.7 µM) |
| 60 | CCCC(C#N)(CCC)Nc1nc(Cl)nc(NC)n1 | – | – | – |
| 245 | CNc1nc(Cl)nc(NC(C)(C)C)n1 | – | – | – |
| 1.1 | CCCC(C#N)(CC)Nc1nc(NC)nc(-n2cncn2)n1 (racemic) | – | 29 | solubility [4]: 76 µg/mL (≈ 252 µM) |
| 0.42 | CNc1nc(NC2(C#N)CCCCCC2)nc(-n2cncn2)n1 | – | 276 | solubility [4]: 9 µg/mL (≈ 28.7 µM) |
| 126 | N#CC1(Nc2nc(Cl)nc(NC3CC3)n2)CCCCC1 | – | – | – |

| Compound | IC50 [1] [nM] | IC50 [2] [nM] | CLint scaled [3] [mL/min/kg] | further results |
| --- | --- | --- | --- | --- |
| CNc1nc(NC2(C#N)CCCCC2)nc(-n2cnc(C)n2)n1 | 1 | > 5000 | > 276 | – |
| CNc1nc(NC2(C#N)CCCCC2)nc(-n2cnc(C#N)n2)n1 | 4.9 | > 5000 | 210 | – |
| CNc1nc(Cl)nc(NC2(C#N)CCCCC2)n1 | 40 | 1070 | 867 | – |
| CNc1nc(NC2(C#N)CCCCC2)nc(OC)n1 | 19 | 521 | 196 | – |
| CNc1nc(NC2(C#N)CCCCC2)nc(-n2cncn2)n1 | 1.7 | > 5000 | 52 | solubility [4]: 11 µg/mL (≈ 36.7 µM); Ratio IC50 [5]: > 1000; inhibition (INH) [6]: Not Active; inhibition (INH) [7]: Not Active |
| CNc1nc(NC2(C#N)CCCCC2)nc(N(C)C)n1 | 18 | > 5000 | 276 | – |
| CNc1nc(NC2(C#N)CCCCC2)nc(N2CCCC2)n1 | 38 | > 5000 | > 276 | – |
| CNc1nc(NC2(C#N)CCCCC2)nc(C2CC2)n1 | 19 | 539 | 276 | – |
